Reference: ChEMBL document CHEMBL1926627, “Synthesis and evaluation of novel modified γ-lactam prostanoids as EP4 subtype-selective agonists” (Bioorg Med Chem, 2012)

Columns and labels:
[1] = biological target: T1, Prostaglandin E2 receptor EP1 subtype (Mus musculus, UniProt P35375); assay: Displacement of [3H]-PGE2 from mouse EP1 receptor expressed in CHO cells after 20 mins by liquid scintillation counter; assay type: cell-based
T1 sequence (P35375 whole entry): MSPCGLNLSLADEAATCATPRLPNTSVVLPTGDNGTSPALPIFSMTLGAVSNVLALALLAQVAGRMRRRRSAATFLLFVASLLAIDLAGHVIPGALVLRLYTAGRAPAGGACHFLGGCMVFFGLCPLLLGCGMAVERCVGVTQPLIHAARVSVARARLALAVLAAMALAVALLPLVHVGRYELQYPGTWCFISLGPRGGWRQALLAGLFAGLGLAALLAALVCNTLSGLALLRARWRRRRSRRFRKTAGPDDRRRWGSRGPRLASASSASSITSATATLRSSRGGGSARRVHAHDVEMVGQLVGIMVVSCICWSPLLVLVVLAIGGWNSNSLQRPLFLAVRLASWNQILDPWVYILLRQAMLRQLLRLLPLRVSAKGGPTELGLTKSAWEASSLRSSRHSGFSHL
Summary of the method: (§1)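 Membranes from CHO cells stably expressing mouse EP1–4, incubated with 2.5 nM [³H]PGE₂ and test compound at various concentrations in 10 mM KH₂PO₄–KOH, 1 mM EDTA, 10 mM MgCl₂, 0.1 mM NaCl, pH 6.0. Incubated 25 °C, 60 min (EP1: 20 min). Filtration on GF/B, ice-cold buffer wash, scintillation counting. Nonspecific binding with excess unlabeled PGE₂. IC50 from regression curve; Ki = IC50/(1+[L]/Kd).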

[2] = biological target: Prostaglandin E2 receptor EP2 subtype (Mus musculus, UniProt Q62053); assay: Displacement of [3H]-PGE2 from mouse EP2 receptor expressed in CHO cells after 60 mins by liquid scintillation counter; assay type: cell-based; summary of the method: as §1
[3] = biological target: T2, Prostaglandin E2 receptor EP3 subtype (Mus musculus, UniProt P30557); assay: Displacement of [3H]-PGE2 from mouse EP3 receptor expressed in CHO cells after 60 mins by liquid scintillation counter; assay type: cell-based; summary of the method: as §1
T2 sequence (P30557 whole entry): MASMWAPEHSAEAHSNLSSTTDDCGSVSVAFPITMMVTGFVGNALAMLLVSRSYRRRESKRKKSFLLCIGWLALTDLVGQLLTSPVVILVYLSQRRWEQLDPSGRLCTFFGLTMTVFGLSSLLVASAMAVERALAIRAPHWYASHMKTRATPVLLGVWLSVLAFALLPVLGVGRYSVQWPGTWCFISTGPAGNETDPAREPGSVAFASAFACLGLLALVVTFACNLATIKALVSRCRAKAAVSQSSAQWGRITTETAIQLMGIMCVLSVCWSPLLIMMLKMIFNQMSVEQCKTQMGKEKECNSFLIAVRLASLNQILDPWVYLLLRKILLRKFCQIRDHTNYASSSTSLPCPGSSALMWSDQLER

[4] = biological target: Prostaglandin E2 receptor EP4 subtype (Mus musculus, UniProt P32240); assay: Displacement of [3H]-PGE2 from mouse EP4 receptor expressed in CHO cells after 60 mins by liquid scintillation counter; assay type: cell-based; summary of the method: as §1
[5] = biological target: Prostaglandin E2 receptor EP4 subtype (Rattus norvegicus, UniProt P43114); assay: Agonist activity at rat EP4 receptor expressed in CHO cells assessed as cAMP production after 10 mins by radioimmunoassay; assay type: functional, cell-based
Summary of the method: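 CHO cells expressing rat EP4 seeded at 1×10^5 cells/well and grown 2 days. Washed with MEM, then 10 min at 37 °C in MEM with 2 µM diclofenac. Preincubated 10 min at 37 °C in assay medium with 1% BSA. Test compound added, 10 min at 37 °C. Stopped with ice-cold 10% trichloroacetic acid. cAMP measured by radioimmunoassay.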

Rattus norvegicus = assay: Inhibition of LPS induced TNF-alpha production in po dosed Sprague-Dawley rat administered 30 mins before LPS challenge measured after 90 mins by ELISA; assay type: functional
Summary of the method: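 Seven-week-old Sprague–Dawley rats dosed orally with compound in sterile saline containing 20% HP-β-CD. LPS (1 mg/mL in sterile saline) given iv at 10 µg/2 mL/kg 30 min later. Blood drawn by aortic puncture into heparinized syringes 90 min after LPS. Plasma taken after centrifugation at 4 °C and frozen. Result given as ED50.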

[6] = Cmax in rat at 0.1 mg/kg, iv and 1 mg/kg, po; assay type: ADME, organism-based; conditions: in vivo
Summary of the method: (§2)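 Rat pharmacokinetics measured after 1 mg/kg po and 0.1 mg/kg iv dosing.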

[7] = AUC in rat at 0.1 mg/kg, iv and 1 mg/kg, po; assay type: ADME, organism-based; conditions: plasma; summary of the method: as §2
[8] = Total clearance rat at 0.1 mg/kg, iv and 1 mg/kg, po; assay type: ADME, organism-based; conditions: in vivo; summary of the method: as §2
[9] = Volume of distribution at steady state in rat at 0.1 mg/kg, iv and 1 mg/kg, po; assay type: ADME, organism-based; conditions: in vivo, read-out: Vdss; summary of the method: as §2
[10] = Oral bioavailability in rat at 1 mg/kg; assay type: ADME, organism-based; conditions: in vivo

Chain of Prostaglandin E2 receptor EP2 subtype (Q62053 whole entry): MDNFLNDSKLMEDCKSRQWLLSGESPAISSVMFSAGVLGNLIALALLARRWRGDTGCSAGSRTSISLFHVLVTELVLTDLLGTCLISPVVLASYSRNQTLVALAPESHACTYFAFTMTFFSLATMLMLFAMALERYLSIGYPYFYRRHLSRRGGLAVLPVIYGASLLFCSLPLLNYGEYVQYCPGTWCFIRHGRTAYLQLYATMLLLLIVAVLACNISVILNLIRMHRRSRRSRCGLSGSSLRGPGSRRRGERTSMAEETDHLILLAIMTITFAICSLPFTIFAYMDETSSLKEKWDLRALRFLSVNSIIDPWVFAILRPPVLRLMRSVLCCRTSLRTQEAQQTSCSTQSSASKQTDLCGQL
Chain of Prostaglandin E2 receptor EP4 subtype (Rattus norvegicus, UniProt P43114) (P43114 whole entry): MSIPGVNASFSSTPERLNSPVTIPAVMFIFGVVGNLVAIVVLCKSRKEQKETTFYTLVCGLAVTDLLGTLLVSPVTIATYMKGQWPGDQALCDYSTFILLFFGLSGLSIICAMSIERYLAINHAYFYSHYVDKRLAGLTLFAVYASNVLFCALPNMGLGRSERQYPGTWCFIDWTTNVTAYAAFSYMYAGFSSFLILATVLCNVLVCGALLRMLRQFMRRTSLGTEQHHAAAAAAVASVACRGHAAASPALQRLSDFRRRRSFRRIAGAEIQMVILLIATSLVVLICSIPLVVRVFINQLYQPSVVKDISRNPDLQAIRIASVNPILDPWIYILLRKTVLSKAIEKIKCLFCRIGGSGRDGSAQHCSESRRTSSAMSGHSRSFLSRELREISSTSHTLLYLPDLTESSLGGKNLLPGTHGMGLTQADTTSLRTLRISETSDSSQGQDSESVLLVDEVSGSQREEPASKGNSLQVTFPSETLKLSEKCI
Chain of Prostaglandin E2 receptor EP4 subtype (Mus musculus, UniProt P32240) (P32240 whole entry): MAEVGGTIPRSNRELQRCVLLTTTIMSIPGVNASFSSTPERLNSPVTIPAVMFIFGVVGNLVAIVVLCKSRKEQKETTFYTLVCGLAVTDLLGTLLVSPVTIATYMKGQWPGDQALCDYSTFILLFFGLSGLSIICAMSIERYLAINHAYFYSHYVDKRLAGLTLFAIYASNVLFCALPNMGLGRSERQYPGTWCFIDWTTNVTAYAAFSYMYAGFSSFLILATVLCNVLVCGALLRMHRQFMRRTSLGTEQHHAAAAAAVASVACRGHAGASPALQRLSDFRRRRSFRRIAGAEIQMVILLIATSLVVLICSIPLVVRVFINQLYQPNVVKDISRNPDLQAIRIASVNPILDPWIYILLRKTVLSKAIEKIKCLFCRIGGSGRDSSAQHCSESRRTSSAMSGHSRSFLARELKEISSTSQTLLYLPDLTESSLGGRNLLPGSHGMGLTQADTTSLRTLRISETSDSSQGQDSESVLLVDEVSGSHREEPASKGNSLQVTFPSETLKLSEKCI

SMILES | Ki [1] [nM] | Ki [2] [nM] | Ki [3] [nM] | Ki [4] [nM] | EC50 [5] [nM] | Cmax [6] [ng/mL] | AUC [7] [ng·h/mL] | clearance [8] [mL/min/kg] | Vd [9] [L/kg] | bioavailability [10] [%] | ED50 (Rattus norvegicus) [mg/kg]
O=C(O)CCCSCCN1C(=O)SC[C@@H]1/C=C/[C@@H](O)Cc1ccccc1 | > 10000 | > 10000 | 39 | 0.65 | 4.8 | 2.7 | 4 | 56 | 0.792 | 3.5 | 1
CCc1cccc(C[C@H](O)/C=C/[C@H]2CSC(=O)N2CCSCCCC(=O)O)c1 | 4600 | > 10000 | 65 | 0.88 | 1.9 | 10.4 | 19.5 | 75 | 0.538 | 8.6 | 1
CCCc1cccc(C[C@H](O)/C=C/[C@H]2CSC(=O)N2CCSCCCC(=O)O)c1 | > 10000 | > 10000 | 1200 | 0.98 | 6.1 | 11.4 | 17.7 | 52 | 1.28 | 6.3 | 1
O=C(O)CCCSCCN1C(=O)SC[C@@H]1/C=C/[C@@H](O)Cc1cccc(C(F)(F)F)c1 | > 10000 | > 10000 | 280 | 0.97 | 4.3 | 5.3 | 14.6 | 51 | 0.512 | 5.5 | 1
COCc1cccc(C[C@H](O)/C=C/[C@H]2CSC(=O)N2CCSCCCC(=O)O)c1 | > 10000 | > 10000 | > 10000 | 1.2 | 2.4 | 2.6 | 6.1 | 47 | 0.325 | 2 | 1
O=C(O)CCCCCCN1C(=S)CC[C@@H]1/C=C/[C@@H](O)Cc1ccccc1 | > 10000 | > 10000 | 2300 | 1.5 | 29 | – | – | – | – | – | –
O=C(O)CCCCCCN1C(=S)CC[C@@H]1/C=C/[C@@H](O)Cc1cccc(C(F)(F)F)c1 | > 10000 | > 10000 | 450 | 0.38 | 10 | – | – | – | – | – | –
COCc1cccc(C[C@H](O)/C=C/[C@H]2[C@H](O)CC(=O)[C@@H]2CCSCCCC(=O)O)c1 | > 10000 | – | – | – | 1.4 | – | – | – | – | – | –

Continued, in another order:

Ki [1] [nM] | Ki [2] [nM] | Ki [3] [nM] | Ki [4] [nM] | EC50 [5] [nM] | Cmax [6] [ng/mL] | AUC [7] [ng·h/mL] | clearance [8] [mL/min/kg] | Vd [9] [L/kg] | bioavailability [10] [%] | SMILES | ED50 (Rattus norvegicus) [mg/kg]
> 10000 | > 10000 | 1800 | 1.5 | 5.7 | – | – | – | – | – | O=C(O)CCCSCCN1C(=O)SC[C@@H]1/C=C/[C@@H](O)Cc1cccc(F)c1 | –
> 10000 | 1100 | 2300 | 0.83 | 9.4 | – | – | – | – | – | CCc1cccc(C[C@H](O)/C=C/[C@H]2CCC(=S)N2CCCCCCC(=O)O)c1 | –
> 10000 | 6800 | 2000 | 0.4 | 27 | – | – | – | – | – | CCCc1cccc(C[C@H](O)/C=C/[C@H]2CCC(=S)N2CCCCCCC(=O)O)c1 | –
> 10000 | > 10000 | 1700 | 0.69 | 26 | – | – | – | – | – | O=C(O)CCCCCCN1C(=S)CC[C@@H]1/C=C/[C@@H](O)Cc1cccc(F)c1 | –
> 10000 | 1400 | 6300 | 2 | 7.3 | 6.5 | 20.6 | 102 | 0.53 | 12.3 | COCc1cccc(C[C@H](O)/C=C/[C@H]2CCC(=S)N2CCCCCCC(=O)O)c1 | 3
2800 | 1700 | 980 | 0.5 | 7.7 | 3.4 | 29.9 | 61 | 1.76 | 9.8 | Cc1cccc(C[C@H](O)/C=C/[C@H]2CCC(=S)N2CCSCCCC(=O)O)c1 | 1
